Runt-SMMHC FRET: inhibitors of human RUNX1 Runt domain binding to CBFb-SMMHC; Q01196+Q13951; Cerulean-Runt/Venus-CBFb-SMMHC FRET ratio 530/480, 1 h; inhibition, % at 20 µM; 220,000 compounds, 0.74% hits;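 active means mean inhibition across duplicate retests at 20 µM reaching about 50%, limit read from the data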;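 further: inhibitors lower the FRET ratio by blocking Runt binding to CBFb-SMMHC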
Runt-CBFb FRET: blocks binding of human RUNX1 Runt domain to CBFb. AID 1496. Cerulean-Runt/Venus-CBFb FRET ratio 530/480, 1 h. 220,000 compounds, 0.46% hits. inhibition, % at 20 µM;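 active means inhibition over about 50% at 20 µM in the single-dose screen, limit read from the data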
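test system = Cerulean-Runt domain fusion protein, energy donor | probe or stimulus = Venus-CBFb binding partner, 100 nM | incubation = two 1 h room-temperature incubations shielded from light | detection = fluorescence energy transfer, 422 nm excitation, 530/480 nm emission | measure = loss of energy transfer signal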
RanGTP-Impb inh: inhibitors of RanGTP-importin-beta interaction, primary screen, biochemical, FRET, CFP-Ran, YFP-importin-beta, homogeneous; cell-free CFP-Ran/YFP-importin-beta FRET ratio; inhibition, % (concentration not given with the values); 300,000 compounds, 1.1% hits; AID 2216;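 active means more than half of the replicate wells show a fall in the fluorescence ratio signal beyond about 16%, limit read from the data, passing the limit was not always enough; inconclusive means exactly half of the replicate wells pass the set limit; inactive means fewer than half of replicates pass the limit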
MEX-5 binding: C. elegans MEX-5 TCR-2 RNA binding activity; Q9XUB2; MEX-5/FITC-TCR2 RNA binding, fluorescence polarization; stronger effect = lower value; activity score (negative = inhibition of binding), % at 10 µM; 300,000 compounds, 0.38% hits; AID 1832;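 active means inhibition past about -25% in most replicates, and total fluorescence under double the plate's negative control median, limit read from the data; inconclusive means replicates evenly split on the limit, or fluorescence at least double controls; inactive means too little inhibition in most replicates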
proKLK7 act: proKLK7 (human) activation, primary screen; purified proKLK7, EDANS-DABCYL substrate fluorescence; 100% is mature enzyme control, 0% vehicle; activation, % at 7 µM; 370,000 compounds, 0.9% hits; AID 652039;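 active means activation above the mean of all tested compounds plus 3 SD, computed per campaign excluding outliers beyond control limits, cut at about 13% in these data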
Target sequence (P49862 whole entry, looked up): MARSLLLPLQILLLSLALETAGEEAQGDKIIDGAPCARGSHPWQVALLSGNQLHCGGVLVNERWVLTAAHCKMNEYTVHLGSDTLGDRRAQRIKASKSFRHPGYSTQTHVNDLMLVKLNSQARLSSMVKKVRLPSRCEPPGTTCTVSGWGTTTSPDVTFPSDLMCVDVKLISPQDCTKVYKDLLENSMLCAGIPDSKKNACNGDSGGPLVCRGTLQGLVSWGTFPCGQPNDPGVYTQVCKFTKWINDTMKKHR
Hits are given with their value; i = inactive; ? = inconclusive; nt = not tested or not shown; ! = a repeat was not active. Shown are actives, neighbours in structure and some others; about 2.1% of the full set was active somewhere.

SMILES	Runt-SMMHC FRET	Runt-CBFb FRET	RanGTP-Impb inh	MEX-5 binding	proKLK7 act
CN1C(=O)C(C)(C2=CCCCC2)C(=O)NC1=S (configuration not stated)	nt	nt	nt	nt	i
CC1CCCCN1CC(=O)c1ccc2cc[nH]c2c1 (configuration not stated)	i	i	i	i	i
CCCN1CCc2cc(O)cc3c2[C@H]1Cc1ccc(O)c(O)c1-3	nt	nt	i	-82.5	i
COC(=O)C1=C(c2ccc(C(C)=O)cc2)C[C@@H]2CC[C@H]1N2C(=O)N1CCC(O)CC1	nt	nt	nt	nt	i
COc1ccc(N=Cc2c(O)n(CC3CCCO3)c(=O)[nH]c2=O)cc1 (configuration not stated)	i	i	i	i	i
Nc1c(C(=O)NCCN2CCOCC2)c2nc3ccccc3nc2n1Cc1ccco1	nt	72.2	63.5	i	i
CCCCn1c(C)c(C(=O)OCC)c2c(CN3CCCC3)c(O)ccc21	nt	nt	i	i	i
CC(C)(C)OC(=O)c1c(N)n(Cc2ccco2)c2nc3ccccc3nc12	58.7	70.6	31.8	i	i
COC(=O)C1=C(c2ccc(OCc3ccccc3)cc2)C[C@@H]2CC[C@H]1N2C(=O)NCc1cccc(C(F)(F)F)c1	nt	nt	nt	nt	i
CCCCn1c(N)c(C(=O)NCCN2CCOCC2)c2nc3ccccc3nc21	65.0	i	83.3	i	i
O=C1NC(=O)N(c2ccccc2)C(=O)/C1=C\C=C\c1ccccc1	55.4	i	i	i	i
CCOC(=O)c1c(/N=C/C2C(=O)NC(=S)NC2=O)sc2c1CCC2	i	i	?	-30.5	nt
COc1cc2c(cc1OC)-c1c(OC)c(OC)c(OC)c3ccnc(c13)C2=O	i	i	i	-82.5	nt
NN=C(N)N	nt	nt	nt	nt	i
COCCCNC(=O)c1c(NC(=O)c2ccccc2Cl)n(Cc2ccccc2)c2nc3ccccc3nc12	63.3	i	71.4	i	i
CCNCC1(c2ccc(OC)c(OC)c2)CCCC1	i	i	59.9	i	i
O=c1[nH]c(=S)n(-c2ccc(Br)cc2)c(O)c1C=Nc1ccc(N2CCOCC2)cc1	i	i	?	i	i
COc1ccc(-n2c(=S)[nH]c3ccc(C)cc3c2=O)cc1	nt	nt	nt	nt	i
O=[N+]([O-])c1cc([As](=O)(O)c2ccc(O)c([N+](=O)[O-])c2)ccc1O	i	i	i	i	i
CCCCn1c(NC(=O)c2ccc(Br)o2)c(C(=O)OCC)c2nc3ccccc3nc21	i	i	nt	i	18.6
CCOC(=O)[C@]12Cc3ccccc3[C@H]1N(CCC(=O)OC)C(=O)c1cc(OC)ccc12	nt	nt	nt	nt	i
COC(=O)C1=C(c2ccc3ccccc3c2)C[C@@H]2CC[C@H]1N2C(=O)NC(C)C	nt	nt	nt	nt	i
C=CCNC(=O)c1c(N)n(Cc2ccco2)c2nc3ccccc3nc12	i	75.8	77.1	i	i
Cc1ccc(S(=O)(=O)NC(CC(=O)N2CCC3(CC2)OCCO3)c2ccco2)cc1 (configuration not stated)	i	i	20.5	i	i
Nc1c(C(=O)OCc2ccccc2)c2nc3ccccc3nc2n1Cc1cccs1	i	i	i	i	i
SMILES	Runt-SMMHC FRET	Runt-CBFb FRET	RanGTP-Impb inh	MEX-5 binding	proKLK7 act
O=C1NC(=O)N(c2ccccc2)C(=O)/C1=C\c1ccc([N+](=O)[O-])s1	i	i	i	nt	i
CN1CCc2cc(O)cc3c2[C@H]1Cc1ccc(O)c(O)c1-3	nt	nt	i	-84.6	i
O=C1NC(=O)C2=Cc3ccc(O)cc3OC2(O)N1 (configuration not stated)	90.0	i	nt	nt	nt
CCOC(=O)c1c(/N=C/C2C(=O)NC(=S)NC2=O)sc(C)c1C	i	i	?	?	nt
O=C(NCCN1CCOCC1)c1ccc(Cl)nc1Cl	i	i	i	i	i
Cc1ccc(OC(F)F)c(N2C(=O)C3C4CCC(O4)C3C2=O)c1 (configuration not stated)	nt	nt	nt	nt	i
CCCCn1c(=O)c(C(=O)Nc2ccccc2N)c(O)c2ccccc21	nt	nt	i	i	i
O=c1[nH]c(=O)n(Cc2ccccc2)c(O)c1/C=C1\C=Nc2ccccc21	92.8	i	i	?	i
COc1cccc(C2(O)CCN(CC(=O)Nc3nc(C)cs3)CC2)c1	i	i	i	-51.2	i
COc1ccc(-n2c(O)c(C=Nc3c(C)n(C)n(-c4ccccc4)c3=O)c(=O)[nH]c2=O)cc1	i	i	i	i	i
COC(=O)C1=C(c2ccc(OCc3ccccc3)cc2)C[C@@H]2CC[C@H]1N2C(=O)NCc1ccccc1C(F)(F)F	nt	nt	nt	nt	i
O=c1[nH]c(=O)n(-c2ccc(F)cc2)c(O)c1/C=C1\C=Nc2ccccc21	nt	nt	i	-36.5	i
CC12CCC(O)CC1CCC1C2CCC2(C)C(C(=O)CO)CCC12 (configuration not stated)	nt	nt	nt	nt	i
O=[N+]([O-])c1cc(-c2ccc([As](=O)(O)O)cc2)ccc1[As](=O)(O)O	i	i	i	-46.3	nt
CNCC1(c2ccccc2)CCCC1	i	i	?	i	i
CCCCn1c(NS(=O)(=O)c2ccccc2)c(C(=O)OCC)c2nc3ccccc3nc21	i	i	84.8	i	i
Cc1cc(C(=O)OC(C)C(=O)Nc2ccccc2)c(C)n1C1CC1 (configuration not stated)	nt	nt	nt	nt	i
CCN(CC)c1ccc(N=Cc2c(O)n(-c3ccc(OC)cc3)c(=O)[nH]c2=O)cc1	i	i	i	-34.4	i
O=c1[nH]c(=O)n(CC2CCCO2)c(O)c1/C=C1\C=Nc2ccccc21 (configuration not stated)	i	i	i	-35.7!	i
CCOC(=O)c1c(-n2c(C)cc(C=C3C(=O)NC(=O)NC3=O)c2C)sc2c1CCCC2	i	i	i	-45.4	i
C/C(=N\N(C)c1ccccc1)c1c(O)[nH]c(=O)[nH]c1=O	i	i	i	i	i
COc1ccc(OC)c(N2C(=O)NC(=O)/C(=C\c3ccc([N+](=O)[O-])s3)C2=O)c1	i	i	i	-39.7	i
O=c1[nH]c(=O)n(-c2ccccc2F)c(O)c1/C=C1\C=Nc2ccccc21	nt	nt	i	i	i
Cc1ccccc1N1CCN(Cc2ccc3c(c2)OCO3)CC1	nt	nt	i	i	i
Nc1c(C(=O)NCCN2CCOCC2)c2nc3ccccc3nc2n1Cc1ccccc1	81.0	77.6	62.8	i	i
SMILES	Runt-SMMHC FRET	Runt-CBFb FRET	RanGTP-Impb inh	MEX-5 binding	proKLK7 act
CC(=O)Nc1ccc(S(=O)(=O)NC(CC(=O)N2CCC3(CC2)OCCO3)C(C)C)cc1 (configuration not stated)	i	i	i	i	i
Cc1cc(C)cc(NC2=NCCCS2)c1	i	i	i	i	i
Clc1cccc(N2Cc3cc(-c4ccccc4)ccc3-n3nncc3C2)c1	nt	nt	nt	nt	i
COc1ccc(CCNC(=O)c2c(N)n(CCN3CCOCC3)c3nc4ccccc4nc23)cc1	83.0	66.8	69.3	i	i
Cc1cc(C)cc(-n2c(O)c(C=Nc3ccc(N4CCOCC4)cc3)c(=O)[nH]c2=S)c1	i	i	i	-51.6	i
COc1cc2c(cc1O)C[C@H]1c3c(cc(O)c(OC)c3-2)CCN1C	nt	nt	nt	nt	i

Screening data as filed in PubChem BioAssay.
